Bioassay records: PubChem, several laboratories
An excerpt weighted towards active compounds, which were near 6.1% of everything screened.
BB579 growth dn: yeast BB579 growth reduction in restrictive medium; AID 804; inhibition, % at 10 µM; hit rate 0.51% among 140,000; S. cerevisiae BB579 growth, OD615, 48 h;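 active = inhibition above a set limit, 3 SD over the mean compound inhibition, cut at about 44% in these data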
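controls = amphotericin B 10 µg/mL, positive | assay system = DeaD yeast strain BB579 | schedule = 48 h compound exposure at 30 °C after 4 h preincubation | detection = OD615 turbidity measurement | medium = restrictive CSMM-D medium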
DAT uptake mod: changed human dopamine transporter uptake under cocaine IC80. Q01959. LLC-PK1 hDAT cells, [14C]-dopamine uptake with cocaine IC80; actives deviate in either direction. B-score at 10 µM. hit rate 1.3% among 110,000. AID 449768;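 active = Z score or B-score, a plate-position-corrected score, falls beyond the plate's 99.7% confidence bounds, in either direction; inactive = both scores lie inside the 99.7% bounds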;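 note: scored against the spread of the other compound wells on the same plate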
Target sequence (Q01959 whole entry, looked up): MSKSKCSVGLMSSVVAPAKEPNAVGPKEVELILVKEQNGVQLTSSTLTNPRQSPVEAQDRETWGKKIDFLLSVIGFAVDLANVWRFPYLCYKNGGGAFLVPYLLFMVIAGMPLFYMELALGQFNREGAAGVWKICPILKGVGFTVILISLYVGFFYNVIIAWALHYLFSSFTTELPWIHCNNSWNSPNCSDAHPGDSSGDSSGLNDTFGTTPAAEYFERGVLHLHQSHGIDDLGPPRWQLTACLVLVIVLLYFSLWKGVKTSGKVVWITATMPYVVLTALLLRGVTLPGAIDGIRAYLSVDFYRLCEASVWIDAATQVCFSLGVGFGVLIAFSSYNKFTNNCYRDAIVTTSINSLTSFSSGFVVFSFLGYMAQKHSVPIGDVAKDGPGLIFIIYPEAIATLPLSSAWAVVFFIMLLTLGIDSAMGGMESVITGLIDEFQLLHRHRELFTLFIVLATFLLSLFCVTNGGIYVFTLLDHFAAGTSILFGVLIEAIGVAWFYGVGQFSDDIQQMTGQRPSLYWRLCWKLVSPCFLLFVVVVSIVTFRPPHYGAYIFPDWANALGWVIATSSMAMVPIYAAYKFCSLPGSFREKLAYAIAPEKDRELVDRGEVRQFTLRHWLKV
RAM inhibit: blocks the yeast RAM network | S. cerevisiae dse1pr::URA3 reporter, 5-FOA growth OD615, 2 d; analog-sensitive cbk1-as2 kinase mutant strain | hit rate 1.8% among 190,000 | AID 868 | inhibition, % at 50 µM;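 active = inhibition above a set limit, 3 SD over mean compound inhibition, cut at about 8.4% in these data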;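 note: 0% = DMSO-only wells with no growth and 100% = 10 µM 1-NA-PP1 full growth; inhibition rescues growth on 5-FOA so higher OD means more RAM inhibition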
Yeast lifespan up: yeast lifespan extension; S. cerevisiae growth with nicotinamide, OD615; deaD strain in restrictive glucose medium; AID 775; inhibition of the nicotinamide effect, % at 10 µM; hit rate 0.68% among 130,000;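 active = inhibition above a set limit, placed 3 SD over the median of all compounds, cut at about 26% in these data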;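 note: 0% = nicotinamide-treated wells and 100% = cells grown without nicotinamide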
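Test system – modified budding yeast, DeaD strain · Compound – single dose 10 µM compound, 0.25% DMSO · Times – culture preincubation 4 h, compound exposure 48 h, both 30 °C · Detection – optical density (absorbance) at 615 nm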
Measles CPE: protection of cells from measles virus | AID 841 | protection (pct of control), % at 4 µM | hit rate 1.5% among 140,000 | Measles virus-infected cells, CPE protection, absorbance; in the data active = protection mostly above about 24%, no sharp cut-off; inactive = mostly below about 26%
WT yeast gro inh: growth inhibition of WT yeast, mitochondrial fusion screen; mitochondrial fusion phenotypic screen, WT strain; inhibition, % at 10 µM; hit rate 2.1% among 190,000; AID 1362; in the data active = inhibition above about 58%; tested in S. cerevisiae
An asterisk follows results filed as active; . = no result shown.

SMILES	BB579 growth dn	DAT uptake mod	RAM inhibit	Yeast lifespan up	Measles CPE	WT yeast gro inh
N#Cc1ccccc1N=C1CCCN1Cc1ccccc1	-35.0	-1.22	0.0	-6.9	3.0	9.1
O=C(O)c1ccccc1C(=O)NCc1cccnc1	-12.5	-0.457	1.4	0.1	32.2*	-32.8
O=C(Cn1cnc2c(nnn2Cc2ccc(Cl)cc2)c1=O)NCC1CCCO1 (stereo not given)	-16.8	0.0904	0.6	-9.9	47.9*	20.5
O=C(Nc1ccccc1N1CCCCC1)c1ccccc1F	-16.5	0.0183	0.5	-6.5	5.4	81.5*
COc1ccc(C2CC(c3ccccc3)n3nnnc3N2)cc1 (stereo not given)	-1.4	-0.5	2.7	-4.3	7.1	-3.6
O=C(Nc1cccnc1)Nc1ccccc1Cl	-72.0	0.262	-0.2	-7.3	4.7	15.7
C=CCNC1=C(Cl)C(=O)N(c2cccc(Cl)c2Cl)C1=O	10.9	0.0166	0.1	-16.7	3.6	64.4*
CN(C(=O)COC(=O)c1ccc([N+](=O)[O-])cc1N)c1ccccc1	.	.	4.8	.	.	-8.9
COc1cccc(-c2nc(-c3ccc(NC(=O)c4cccs4)cc3)no2)c1	-46.1	-0.863	5.2	-10.2	2.4	58.1*
COC(=O)c1ccc(S(=O)(=O)NCCSc2nnc3c4ccccc4n(C)c3n2)cc1	-19.0	0.124	4.7	-1.1	11.0	-6.8
CC(=O)Nc1cccc(-c2csc(Nc3ccc(Cl)cn3)n2)c1	.	.	0.1	.	.	76.1*
CCOc1ccccc1N1CCN(C(=O)c2ccncc2)CC1	-63.5	-1.53	1.7	-5.3	13.8	9.4
COc1ccc(N(C(=O)CCl)C(C(=O)NCCc2ccccc2)c2cccs2)cc1Cl (stereo not given)	-41.0	.	1.4	-7.0	0.6	43.5
CSc1ccc(S(=O)(=O)NCc2ccc(Cl)cc2Cl)cc1	-70.1	-0.498	1.8	87.6*	10.2	53.5
N#Cc1cc2c(nc1S(=O)(=O)Cc1ccccc1)CCCC2	.	.	-0.6	.	.	-3.2
CC(=O)Nc1ccc(S(=O)(=O)N2CCSC2c2ccc(Cl)cc2)cc1 (stereo not given)	-7.7	-0.105	2.6	-5.9	38.9	78.0*
O=C(Nc1ccc(S(=O)(=O)N2CCCC2)cc1)c1cnccn1	.	.	1.0	.	.	-11.4
CC(C)(C)c1ccc(NC(=O)CNC2CCCc3ccccc32)cc1 (stereo not given)	.	.	0.4	.	.	81.1*
COc1cc(SC)ccc1C(=O)NCCOc1c(C)cc(C)cc1C	-52.0	-0.164	2.8	-8.3	3.3	27.1
COC(=O)c1c(C)[nH]c(C(=O)OCC(=O)N2c3ccccc3NC(=O)C2(C)C)c1C	-19.9	.	0.5	-5.5	13.9	1.3
COc1cc2[nH]c(=O)n(CCC(=O)N3CC=C(c4ccccc4)CC3)c(=O)c2cc1OC	-28.4	-0.707	1.6	-23.4	4.2	30.3
COc1ccc(-n2cccc2/C=C2\C(=N)N3N=C(C(C)C)SC3=NC2=O)cc1	.	.	11.1*	.	.	46.8
O=C(NNC(=S)NC1CCCCC1)c1sc2ccccc2c1Cl	-29.7	.	4.3	1.0	8.5	8.0
CC1C(c2ccccc2)N(C)C(c2ccccc2)C(C)C1(O)C#Cc1ccccc1 (stereo not given)	-42.8	.	1.0	23.3	8.8	75.2*
CC(OC(=O)CC(NC(=O)c1ccccc1Cl)c1ccccc1)C(=O)Nc1cccc(Cl)c1Cl (stereo not given)	-23.7	.	3.5	0.6	9.3	31.9
SMILES	BB579 growth dn	DAT uptake mod	RAM inhibit	Yeast lifespan up	Measles CPE	WT yeast gro inh
COc1cc(CNCCc2c[nH]c3ccccc23)ccc1OCc1ccc(F)cc1	-36.9	4.35*	0.4	-11.4	5.2	86.2*
O=C(N[C@@H](Cc1ccccc1)C(=O)OCc1ccccc1)c1nc[nH]c1C(=O)N1CCN(c2ccccc2)CC1	.	-0.168	.	.	.	.
CCOc1ccccc1NC(=S)/C(=C(\[O-])c1ccc2c(c1)OCCO2)[n+]1ccc(CC)cc1	-42.4	-0.127	1.1	-17.7	28.3*	19.5
COc1ccc(CNC(=S)Nc2ccc(OC)cc2)cc1	-6.3	.	-0.9	1.7	19.2	-6.9
O=C(N[C@@H](Cc1ccccc1)C(=O)OCc1ccccc1)c1nc[nH]c1C(=O)NCc1ccccc1	.	1.61*	9.2*	.	.	-5.5
O=C(Nc1ccc(Cl)cc1)c1cc(S(=O)(=O)N2CCOCC2)cs1	-27.1	0.26	1.9	1.6	78.3*	18.3
COC(=O)CC1C(=O)NCCN1C(=O)c1ccc(S(=O)(=O)N2CCOCC2)cc1 (stereo not given)	.	.	0.5	.	.	-3.9
CC(C)NC(=S)NC(=O)/C=C/c1ccc(F)cc1	-7.9	.	4.8	1.4	35.5*	18.3
COc1ccc(C2c3c(-c4ccccc4O)n[nH]c3C(=O)N2CCc2ccc(OC)c(OC)c2)cc1 (stereo not given)	-57.0	0.877	11.2*	-2.6	15.3	-8.2
CN(C1=C(N2CCCCC2)C(=O)c2ccccc2C1=O)c1ccccc1	-27.5	1.35	4.6	-6.0	8.9	76.2*
O=C(CSc1ccc(Cl)cc1)N1CCN(c2ncc(C(F)(F)F)cc2Cl)CC1	-53.9	1.25	11.3*	-4.8	21.6	28.6
CCCc1nc(N2CCOCC2)c(C#N)c2c1CCCC2	-17.6	-0.147	-0.7	-18.2	29.2	5.3
COc1ccccc1-c1cc(C(F)(F)F)nc(S(C)(=O)=O)n1	-1.2	.	3.3	37.6	0.7	29.0
Cc1ccccc1CSc1nc2n(n1)C(c1cccs1)C1=C(CCCC1=O)N2 (stereo not given)	-16.2	0.679	0.4	-17.7	12.5	-6.9
N=c1c(C(=O)NCc2ccco2)cc2c(=O)n3ccccc3nc2n1CCc1ccccc1	-49.0	4.05*	-0.5	.	29.3	2.7
Cc1ccnc(-n2c(C)cc(C=O)c2C)c1	.	.	0.8	.	.	7.4
COc1cccc(C(=O)Nc2sc3c(c2C#N)CCN(C(C)=O)C3)c1	.	.	5.3	.	.	3.2
COc1cccc(N/C(C)=C/C(=O)c2ccc(Br)cc2)c1	-34.6	0.332	0.5	-5.7	6.2	65.0*
Nc1nonc1-c1nc2ccccc2n1CC(=O)N/N=C/c1ccc(-c2cccc(C(=O)O)c2)o1	.	.	2.2	.	.	-40.4
CCOc1cc(CNC(C)(C)CO)cc(Br)c1OCc1ccc(Cl)cc1Cl	30.0	2.53*	-0.2	-9.5	2.2	87.8*
COc1cc(Nc2nc(-c3ccccc3)c3cc(C)ccc3n2)cc(OC)c1OC	-27.7	.	-0.1	-11.4	6.0	72.6*
COC(=O)C1=CN(Cc2ccc(OC)cc2)C=C(C(=O)OC)C1c1ccsc1	.	.	4.5	.	.	14.6
Cc1cccn2c(=O)c(/C=C(\C#N)S(=O)(=O)c3ccccc3)c(Oc3ccc(Cl)cc3)nc12	-49.0	.	4.8	3.2	9.1	59.9*
Cc1nc(Cl)c2c(n1)N(CC(N)=O)C(=O)CO2	-2.3	.	3.8	1.2	6.0	-7.6
COc1ccc(NC(=O)c2ccc(-n3nc(C)cc3C)cc2)cc1OC	-4.6	0.079	0.3	-12.1	49.0*	9.3
CCCCc1nc2sc3c(=O)n(N)cnc3c2c2c1CCC2	.	.	1.8	.	.	7.1
